Measured values from PMC10471475 (Parasites, Hosts and Diseases, 2023).
Where “and” joins values, the source holds several entries; their conditions need not be identical. Identical values can stand only once. Marks after values point to notes of the source that are not given here.

Tests used:
[1] = tested on: P. falciparum; details: cited from earlier work
[2] = tested on: P. berghei (NK65 strain); assay: Antimalarial activity following repeated oral dosing; format: in vivo, Plasmodium berghei; details: for Parasitemia day 1: before treatment (treatment days 2-4); for Parasitemia day 2: start of treatment
[3] = tested on: malaria parasites in mice; details: ointment, transdermal, cited from earlier work
[4] = tested on: mouse mammary tumor FM3A cells; details: in vitro; cited from earlier work
[5] = Pharmacokinetic analysis of N-89 in mice after single po or iv administration; format: in vivo, ICR mice; details: for plasma concentration: detection limit 5 ng/ml
How it was run: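 Male ICR mice got a single dose of test compound: 75 mg/kg po in olive oil or 30 mg/kg iv in 10% ethanol/10% Cremophor EL/80% saline. Blood sampled 0.25–10 h, one sample per mouse, 5 mice per time. Plasma obtained by centrifugation 10 min, 945 g, 4°C, acetonitrile-extracted, then LC/MS/MS (detection limit 5 ng/ml). Cmax observed; AUC and MRT from the mean time course (n=5).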

[6] = tested on: P. berghei (NK65 strain); assay: Peters' 4-day suppressive test by different administration routes; format: in vivo, Plasmodium berghei
How it was run: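 Peters' 4-day test: male ICR mice, iv inoculation of 1×10^5 P. berghei NK65-infected erythrocytes. First dose 2 h post-inoculation, then dosing on days 0–3. Routes and doses: po 0–80 mg/day in olive oil; iv 0–80 mg/day in ethanol/Cremophor EL/saline 10:10:80; sq 0–8 mg/day in the iv vehicle. Vehicle controls; 5 mice/group. Day-4 thin-film parasitemia, expressed as percent reduction; ED50/ED90 by sigmoidal dose-response fit.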

[7] = tested on: P. berghei; details: cited from earlier work
[8] = 50 mg/kg po thrice daily days 2-4
[9] = 50 mg/kg po thrice daily for 3 days
[10] = 75 mg/kg po 3 times daily days 2-4
[11] = ICR, mouse, plasma, iv, 30 mg/kg
[12] = ICR, mouse, plasma, po, 75 mg/kg
[13] = po, olive oil, 4 days, parasitemia on day 4

C1CCCCCC2(CCCCC1)OOCCCOO2 [N-89, 1,2,6,7-tetraoxaspiro[7.11]nonadecane]
EC50 value of P. falciparum in vitro [1]: 6.8 ng/mL | Parasitemia day 1 ([2]; 50 mg/kg po group): 0.10±0.04% | Parasitemia day 3 [2, 8]: 0.11±0.06% | Parasitemia day 4 [2, 8]: 0.01±0.01% | Parasitemia day 5 [2, 8]: 0.002±0.004^c % | Parasitemia day 6 [2, 8]: 0.00^b % | parasitemia of the one mouse not yet cured on day 5 [2, 8]: 0.01% | Parasitemia day 2 [2, 8]: 0.51±0.14% | cure effect [2, 9]: complete cure effect | day on which parasites were eliminated / all mice cured, no recurrence to day 30 [2, 9]: 6 days | Parasitemia day 3 [2, 10]: 0.26±0.05% | Parasitemia day 4 [2, 10]: 0.01±0.01^a % | Parasitemia day 5 [2, 10]: 0.00^b % | Parasitemia day 6 [2, 10]: 0.00% | parasitemia of the 4 mice not yet cured on day 4 [2, 10]: below 0.015% | Parasitemia day 2 [2, 10]: 0.70±0.19% | day on which parasites were eliminated / all mice cured, no recurrence to day 30 ([2]; 75 mg/kg po 3 times daily for 3 days): 5 days and 4 to 5 days | Parasitemia day 1 ([2]; 75 mg/kg po group): 0.09±0.07% | day from which parasites disappeared post-treatment ([3]; 60 mg/kg twice daily for 4 days at 0.2% parasitemia): 7 days | recurrence and dermal irritation ([3]; 60 mg/kg twice daily for 4 days): without parasite recurrence or dermal irritation | toxicity against P. falciparum relative to FM3A cells (selective toxicity) [4]: 350 fold | AUC(0-inf) [5, 11]: 13600 ng·h/mL | AUC(0-t) [5, 11]: 13600 ng·h/mL | MRT [5, 11]: 14.4 min | Vd [5, 11]: 0.53 L/kg | clearance [5, 11]: 36.8 mL/min/kg | concentration at 0.25 h [5, 11]: 18.3 µg/mL | half-life [5, 11]: 90 min | bioavailability ([5]; ICR, mouse, plasma, oral, 75 mg/kg): 7.01% | AUC(0-inf) [5, 12]: 2380 ng·h/mL | AUC(0-t) [5, 12]: 2370 ng·h/mL | Cmax [5, 12]: 1.59 µg/mL | MRT [5, 12]: 107 min | Tmax [5, 12]: 45 min | concentration at 8 h [5, 12]: 0.0081 µg/mL | half-life [5, 12]: 58.2 min | plasma concentration ([5]; mice, 30 mg/kg iv, at 5 h): could not be detected | plasma concentration ([5]; mice, 75 mg/kg po, at 10 h): could not be detected | Cmax ([5]; mice, single dose 75 mg/kg po (Table 1)): 1590 µg/mL | ED50 ([6]; Plasmodium berghei, 96 h, sq, ethanol:Cremophor EL:saline 1:1:8, 4 days): 2.5 ± 1.1 mg/kg | ED50 ([6]; Plasmodium berghei, iv, 96 h, iv, ethanol:Cremophor EL:saline 1:1:8, 4 days): 14.5 ± 1.9 mg/kg | ED90 ([6]; iv, ethanol:Cremophor EL:saline 1:1:8, 4 days): 21.0 ± 0.8 mg/kg | ED50 [6, 13]: 20.5 ± 2.0 mg/kg | ED90 [6, 13]: 43.5 ± 1.5 mg/kg | ED90 ([6]; sq, ethanol:Cremophor EL:saline 1:1:8, 4 days): 3.8 ± 1.0 mg/kg

C[C@H]1[C@@H](OCc2ccc(C(=O)O)cc2)O[C@@H]2O[C@@]3(C)CC[C@H]4[C@H](C)CC[C@@H]1[C@@]24OO3 [artelinic acid]
effect of topical gel on infected mice ([7]; gel applied topically twice/day x 3 days post-infection, dose 270 mg/kg): prevented the death

CO[C@H]1O[C@@H]2O[C@@]3(C)CC[C@H]4[C@H](C)CC[C@@H]([C@H]1C)[C@@]24OO3 [artemether]
effect of topical formulation on infected mice ([7]; improved formulation, same experimental conditions, dose 60 mg/kg): efficient
